From ChEMBL document CHEMBL1255219, “Discovery of a β-d-2'-deoxy-2'-α-fluoro-2'-β-C-methyluridine nucleotide prodrug (PSI-7977) for the treatment of hepatitis C virus” (J Med Chem, 2010)

Experiments:
Hepatitis C virus [1] = assay: Antiviral activity against HCV infected in human clone A cells; type: functional, Hepacivirus hominis
How it was run: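 Clone A replicon cells seeded at 1500 cells/well. Compounds serially diluted in G418-free culture medium and added, then incubated 4 days at 37 °C in 5% CO2. HCV RNA quantified by real-time RT-PCR as ΔCt relative to the mean no-drug control.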

Hepatitis C virus [2] = assay: Antiviral activity against HCV infected in human clone A cells assessed as inhibition of cellular rRNA replication at 50 uM; type: functional, Hepacivirus hominis
Rattus norvegicus [3] = assay: AUC (0 to infinity) in rat liver assessed as 2'-F-2'-C-Methyluridine-5''-TP level at 50 mg/kg, po; type: ADME, organism-based; design: time infinity, dose 50 mg/kg, route oral; details: in vivo
How it was run: (§1)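 Rats given a single oral gavage dose of 50 mg/kg in 0.5% carboxymethylcellulose sodium, 5 mL/kg. Livers taken at 0.5, 1, 2, 4, 6 and 12 h after CO2 sacrifice and ice-cold saline perfusion, then snap-frozen. Homogenized in 3 volumes of cold 70% methanol with 20 mM EDTA/EGTA. Triphosphate measured by LC/MS/MS (ESI, MRM negative mode), noncompartmental analysis.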

Rattus norvegicus [4] = assay: AUC (0 to t) in rat liver assessed as 2'-F-2'-C-Methyluridine-5''-TP level at 50 mg/kg, po; type: ADME, organism-based; design: dose 50 mg/kg, route oral; details: in vivo; how it was run: as §1
Rattus norvegicus [5] = assay: Cmax in rat liver assessed as 2'-F-2'-C-Methyluridine-5''-TP level at 50 mg/kg, po; type: ADME, organism-based; design: dose 50 mg/kg, route oral; details: in vivo; how it was run: as §1
Rattus norvegicus [6] = assay: Tmax in rat liver assessed as 2'-F-2'-C-Methyluridine-5''-TP level at 50 mg/kg, po; type: ADME, organism-based; design: dose 50 mg/kg, route oral; details: in vivo; how it was run: as §1
[7] = Half life in human liver S9 fraction at 100 uM; type: ADME, subcellular
How it was run: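 Compound at 100 μM in 50 mM K2HPO4 pH 7.4 with 5 mM MgCl2. Started with 4 mg/mL human liver S9 at 37 °C. Samples at 0–24 h quenched with acetonitrile. Parent remaining measured by LC/MS/MS peak area relative to 0 h, and half-life calculated.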

[8] = Half life in simulated intestinal fluid of pH 7.5 at 50 ug/mL; type: physicochemical
How it was run: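 Compound at 50 μg/mL in simulated gastric fluid (pH 1.2) or simulated intestinal fluid (pH 7.5), 37 °C, 20 h. Injected by reverse-phase HPLC every 2 h, peak area at 260 nm.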

[9] = Half life in simulated gastric fluid at pH 1.2 at 50 ug/mL; type: physicochemical
How it was run: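 Compound at 50 μg/mL in simulated gastric fluid (pH 1.2) or simulated intestinal fluid (pH 7.5), 37 °C, 20 h. Injected by reverse-phase HPLC every 2 h, peak area at 260 nm. Percent parent remaining relative to 0 h, giving half-life.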

Homo sapiens = species on record: Homo sapiens; assay: Half life in human plasma at 100 uM

EC90 (Hepatitis C virus [1]; Hepatitis C virus) [nM] | Structure (SMILES) | inhibition at 50 µM (Hepatitis C virus [2]) [%] | also measured
54 | C[C@H](NP(=O)(OC[C@H]1O[C@@H](n2ccc(=O)[nH]c2=O)[C@](C)(F)[C@@H]1O)Oc1ccc(Cl)cc1)C(=O)OC1CCCCC1 (stereo partly drawn) | 66.9 | –
390 | CCOC(=O)[C@H](C)NP(=O)(OC[C@H]1O[C@@H](n2ccc(=O)[nH]c2=O)[C@](C)(F)[C@@H]1O)Oc1ccc(Cl)cc1 (stereo partly drawn) | 0 | –
> 50000 | COC(=O)[C@@H](NP(=O)(OC[C@H]1O[C@@H](n2ccc(=O)[nH]c2=O)[C@](C)(F)[C@@H]1O)Oc1ccccc1)C(C)C (stereo partly drawn) | 0 | –
15600 | COC(=O)[C@H](Cc1c[nH]c2ccccc12)NP(=O)(OC[C@H]1O[C@@H](n2ccc(=O)[nH]c2=O)[C@](C)(F)[C@@H]1O)Oc1ccccc1 (stereo partly drawn) | 68.4 | –
22100 | COC(=O)CNP(=O)(OC[C@H]1O[C@@H](n2ccc(=O)[nH]c2=O)[C@](C)(F)[C@@H]1O)Oc1ccccc1 (stereo partly drawn) | 0 | –
240 | C[C@H](NP(=O)(OC[C@H]1O[C@@H](n2ccc(=O)[nH]c2=O)[C@](C)(F)[C@@H]1O)Oc1ccccc1)C(=O)OCc1ccc(F)cc1 (stereo partly drawn) | 0 | –
2200 | COC(=O)C(C)(C)NP(=O)(OC[C@H]1O[C@@H](n2ccc(=O)[nH]c2=O)[C@](C)(F)[C@@H]1O)Oc1ccc(F)cc1 (stereo partly drawn) | 0 | –
570 | CC(C)OC(=O)[C@H](C)NP(=O)(OC[C@H]1O[C@@H](n2ccc(=O)[nH]c2=O)[C@](C)(F)[C@@H]1O)Oc1ccc(Br)cc1 (stereo partly drawn) | 0 | –
57600 | COC(=O)[C@H](Cc1ccccc1)NP(=O)(OC[C@H]1O[C@@H](n2ccc(=O)[nH]c2=O)[C@](C)(F)[C@@H]1O)Oc1ccccc1 (stereo partly drawn) | 20.6 | –
5400 | COC(=O)[C@H](CC(C)C)NP(=O)(OC[C@H]1O[C@@H](n2ccc(=O)[nH]c2=O)[C@](C)(F)[C@@H]1O)Oc1ccccc1 (stereo partly drawn) | 0 | –
> 50000 | CCCCCOC(=O)[C@H](C)NP(=O)(OC[C@H]1O[C@@H](n2ccc(=O)[nH]c2=O)[C@](C)(F)[C@@H]1O)Oc1ccccc1 (stereo partly drawn) | 92 | –
690 | COC(=O)[C@H](C)NP(=O)(OC[C@H]1O[C@@H](n2ccc(=O)[nH]c2=O)[C@](C)(F)[C@@H]1O)Oc1ccc(Cl)cc1Cl (stereo partly drawn) | 10.9 | –
90 | CCCCOC(=O)[C@H](C)NP(=O)(OC[C@H]1O[C@@H](n2ccc(=O)[nH]c2=O)[C@](C)(F)[C@@H]1O)Oc1ccccc1 (stereo partly drawn) | 79.6 | –
3900 | CC(C)C(=O)OC[C@H]1O[C@@H](n2ccc(N)nc2=O)[C@](C)(F)[C@@H]1OC(=O)C(C)C [MERICITABINE] | 0 | –
60 | CCC(C)OC(=O)[C@H](C)NP(=O)(OC[C@H]1O[C@@H](n2ccc(=O)[nH]c2=O)[C@](C)(F)[C@@H]1O)Oc1ccccc1 (stereo partly drawn) | 93.8 | –
690 | COC(=O)[C@H](C)NP(=O)(OC[C@H]1O[C@@H](n2ccc(=O)[nH]c2=O)[C@](C)(F)[C@@H]1O)Oc1ccc(F)cc1 (stereo partly drawn) | 16.8 | –
130 | C[C@H](NP(=O)(OC[C@H]1O[C@@H](n2ccc(=O)[nH]c2=O)[C@](C)(F)[C@@H]1O)Oc1ccccc1)C(=O)OCc1ccccc1 (stereo partly drawn) | 74.3 | –
> 50000 | CCOP(=O)(N[C@@H](C)C(=O)OC)OC[C@H]1O[C@@H](n2ccc(=O)[nH]c2=O)[C@](C)(F)[C@@H]1O (stereo partly drawn) | 16.8 | –
450 | COC(=O)[C@H](C)NP(=O)(OC[C@H]1O[C@@H](n2ccc(=O)[nH]c2=O)[C@](C)(F)[C@@H]1O)Oc1ccc(Cl)c(Cl)c1 (stereo partly drawn) | 63.7 | –
1610 | CC[C@H](NP(=O)(OC[C@H]1O[C@@H](n2ccc(=O)[nH]c2=O)[C@](C)(F)[C@@H]1O)Oc1ccccc1)C(=O)OC (stereo partly drawn) | 0 | –
18500 | C[C@H](NP(=O)(OC[C@H]1O[C@@H](n2ccc(=O)[nH]c2=O)[C@](C)(F)[C@@H]1O)Oc1ccccc1)C(=O)Oc1ccccc1 (stereo partly drawn) | 0 | –

More lines, now with the values behind:

Structure (SMILES) | EC90 (Hepatitis C virus [1]; Hepatitis C virus) [nM] | inhibition at 50 µM (Hepatitis C virus [2]) [%] | also measured
COC(=O)[C@H](C)NP(=O)(OC[C@H]1O[C@@H](n2ccc(=O)[nH]c2=O)[C@](C)(F)[C@@H]1O)Oc1ccc(Br)cc1 (stereo partly drawn) | 2110 | 30.8 | –
CC(C)OC(=O)[C@H](C)NP(=O)(OC[C@H]1O[C@@H](n2ccc(=O)[nH]c2=O)[C@](C)(F)[C@@H]1O)Oc1ccc(F)cc1 (stereo partly drawn) | 770 | 0 | AUC (Rattus norvegicus [3]): 7375 ng·h/g; AUC (Rattus norvegicus [4]): 6140 ng·h/g; Cmax (Rattus norvegicus [5]): 519 ng/g; Tmax (Rattus norvegicus [6]): 6 h; half-life at 100 µM [7]: 0.42 h; half-life at 50 ug/mL [8]: > 20 h; half-life at 50 ug/mL [9]: > 20 h; half-life at 100 µM (Homo sapiens): > 24 h
CCOC(=O)[C@H](C)NP(=O)(OC[C@H]1O[C@@H](n2ccc(=O)[nH]c2=O)[C@](C)(F)[C@@H]1O)Oc1ccccc1 (stereo partly drawn) | 980 | 36.9 | –
COC(=O)[C@H](C)NP(=O)(OC[C@H]1O[C@@H](n2ccc(=O)[nH]c2=O)[C@](C)(F)[C@@H]1O)Oc1cccc2ccccc12 (stereo partly drawn) | 90 | 95.4 | –
CCOC(=O)[C@H](C)NP(=O)(OC[C@H]1O[C@@H](n2ccc(=O)[nH]c2=O)[C@](C)(F)[C@@H]1O)Oc1ccc(F)cc1 (stereo partly drawn) | 760 | 55.3 | AUC (Rattus norvegicus [3]): 5423 ng·h/g; AUC (Rattus norvegicus [4]): 4191 ng·h/g; Cmax (Rattus norvegicus [5]): 291 ng/g; Tmax (Rattus norvegicus [6]): 4 h; half-life at 100 µM [7]: 0.23 h; half-life at 50 ug/mL [8]: > 20 h; half-life at 50 ug/mL [9]: 17 h; half-life at 100 µM (Homo sapiens): > 8 h
COC(=O)[C@H](C)NP(=O)(OC[C@H]1O[C@@H](n2ccc(=O)[nH]c2=O)[C@](C)(F)[C@@H]1O)Oc1ccc(Cl)cc1 (stereo partly drawn) | 580 | 62.8 | –
C[C@H](NP(=O)(OC[C@H]1O[C@@H](n2ccc(=O)[nH]c2=O)[C@](C)(F)[C@@H]1O)Oc1ccccc1)C(=O)OCC(F)F (stereo partly drawn) | 6800 | 38.3 | –
CCOC(=O)[C@H](C)NP(=O)(OC[C@H]1O[C@@H](n2ccc(=O)[nH]c2=O)[C@](C)(F)[C@@H]1O)Oc1ccc(Br)cc1 (stereo partly drawn) | 360 | 80.5 | –
C[C@H](NP(=O)(OC[C@H]1O[C@@H](n2ccc(=O)[nH]c2=O)[C@](C)(F)[C@@H]1O)Oc1ccc(Br)cc1)C(=O)OC1CCCCC1 (stereo partly drawn) | 39 | 91.5 | –
COC(=O)[C@H](CCSC)NP(=O)(OC[C@H]1O[C@@H](n2ccc(=O)[nH]c2=O)[C@](C)(F)[C@@H]1O)Oc1ccccc1 (stereo partly drawn) | 60100 | 24.1 | –
C[C@H](NP(=O)(OC[C@H]1O[C@@H](n2ccc(=O)[nH]c2=O)[C@](C)(F)[C@@H]1O)Oc1ccccc1)C(=O)OCCF (stereo partly drawn) | 1720 | 43.8 | –
CC(C)OC(=O)C(C)N[P@](=O)(OC[C@H]1O[C@@H](n2ccc(=O)[nH]c2=O)[C@](C)(F)[C@@H]1O)Oc1ccccc1 (single isomer, unassigned) [SOFOSBUVIR] | – | – | EC90 (Hepatitis C virus [1]): > 50000 nM
C[C@H](NP(=O)(OC[C@H]1O[C@@H](n2ccc(=O)[nH]c2=O)[C@](C)(F)[C@@H]1O)Oc1ccccc1)C(=O)OC1CCCCC1 (stereo partly drawn) | 250 | 61 | AUC (Rattus norvegicus [3]): 8831 ng·h/g; AUC (Rattus norvegicus [4]): 6487 ng·h/g; Cmax (Rattus norvegicus [5]): 557 ng/g; Tmax (Rattus norvegicus [6]): 2 h; half-life at 100 µM [7]: 1.4 h; half-life at 50 ug/mL [8]: > 20 h; half-life at 50 ug/mL [9]: 17 h; half-life at 100 µM (Homo sapiens): > 24 h
CC(C)OC(=O)[C@H](C)NP(=O)(OC[C@H]1O[C@@H](n2ccc(=O)[nH]c2=O)[C@](C)(F)[C@@H]1O)Oc1ccc(Cl)cc1 (stereo partly drawn) | 420 | 0 | AUC (Rattus norvegicus [3]): 8468 ng·h/g; AUC (Rattus norvegicus [4]): 5143 ng·h/g; Cmax (Rattus norvegicus [5]): 339 ng/g; Tmax (Rattus norvegicus [6]): 1 h; half-life at 100 µM [7]: 0.35 h; half-life at 50 ug/mL [8]: > 20 h; half-life at 50 ug/mL [9]: > 20 h; half-life at 100 µM (Homo sapiens): > 24 h
COC(=O)C1(NP(=O)(OC[C@H]2O[C@@H](n3ccc(=O)[nH]c3=O)[C@](C)(F)[C@@H]2O)Oc2ccc(F)cc2)CC1 (stereo partly drawn) | > 50000 | 0 | –
